Compounds with a hit are over-represented: about 4.7% of the library has one in this group of screens.
VIM-2 inh – inhibitors of Pseudomonas aeruginosa VIM-2 metallo-beta-lactamase; 290,000 compounds, 0.89% hits; AID 1527; inhibition, % at 5.6 µM; purified VIM-2, nitrocefin hydrolysis, epi-absorbance fluorescence;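 active = inhibition above the mean of all tested compounds plus 3 SD, cutoff set per screening run, cut at about 7.5% in these data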;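 note: red hydrolysis product quenches plate fluorescence so inhibitors raise well fluorescence; 0% = enzyme with DMSO and 100% = DMSO without enzyme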
Mdm2-MdmX inh – inhibitors of human Mdm2/MdmX interaction; SaOS-2 split-luciferase Mdm2/MdmX complementation, luminescence; inhibition, % at 8 µM; 330,000 compounds, 3% hits; AID 485346;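 active = inhibition of at least 50% at 8 µM in the primary screen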
Target sequence (O15151 whole entry, looked up): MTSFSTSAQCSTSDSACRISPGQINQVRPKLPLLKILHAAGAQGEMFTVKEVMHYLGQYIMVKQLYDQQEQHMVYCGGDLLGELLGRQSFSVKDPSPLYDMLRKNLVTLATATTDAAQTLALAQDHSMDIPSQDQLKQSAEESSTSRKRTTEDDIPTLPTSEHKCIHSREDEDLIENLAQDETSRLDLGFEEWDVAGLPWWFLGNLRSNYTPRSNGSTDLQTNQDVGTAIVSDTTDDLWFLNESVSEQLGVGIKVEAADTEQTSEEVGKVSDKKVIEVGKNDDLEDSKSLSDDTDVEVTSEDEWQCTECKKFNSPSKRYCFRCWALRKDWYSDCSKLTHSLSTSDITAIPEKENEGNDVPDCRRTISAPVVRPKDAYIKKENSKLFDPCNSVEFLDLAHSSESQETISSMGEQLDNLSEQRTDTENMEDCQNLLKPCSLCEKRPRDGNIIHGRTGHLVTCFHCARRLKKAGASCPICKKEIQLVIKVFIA
Target sequence (Q00987 whole entry, looked up): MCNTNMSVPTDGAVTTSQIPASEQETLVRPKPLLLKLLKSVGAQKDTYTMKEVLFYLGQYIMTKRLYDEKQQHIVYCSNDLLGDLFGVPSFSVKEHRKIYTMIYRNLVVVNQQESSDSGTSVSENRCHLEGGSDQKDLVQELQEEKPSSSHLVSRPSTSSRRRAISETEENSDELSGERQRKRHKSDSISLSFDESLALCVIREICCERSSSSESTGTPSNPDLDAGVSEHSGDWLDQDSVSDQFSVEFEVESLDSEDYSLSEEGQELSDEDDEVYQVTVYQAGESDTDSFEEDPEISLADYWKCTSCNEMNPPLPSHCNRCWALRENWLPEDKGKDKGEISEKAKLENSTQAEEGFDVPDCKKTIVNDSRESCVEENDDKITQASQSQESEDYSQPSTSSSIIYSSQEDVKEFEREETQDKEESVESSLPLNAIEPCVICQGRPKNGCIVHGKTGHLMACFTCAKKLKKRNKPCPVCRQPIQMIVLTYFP
aSyn 5UTR inh – MLPCN primary screen, SNCA 5' untranslated region; alpha-synuclein 5'UTR reporter, inhibitor activity; inhibition, % (tested at 7.5 µM); 300,000 compounds, 0.82% hits; in the data active = inhibition above about 60%;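 note: H4 neuroglioblastoma cells stably carrying SNCA 5'UTR luciferase fusion; 0% = DMSO wells and 100% = positive control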
Jurkat NFkB inh – lowers PMA/ionomycin-induced NF-kB signal in Jurkat cells. PMA/ionomycin-induced NF-kB luciferase reporter, luminescence. inhibition, % at 4 µM. 330,000 compounds, 0.53% hits; in the data active = inhibition above about 50%
IMP-1 inhibitor – inhibitors of Pseudomonas aeruginosa IMP-1 metallo-beta-lactamase; purified IMP-1, nitrocefin hydrolysis, epi-absorbance fluorescence; inhibition, % at 5.6 µM; 290,000 compounds, 0.45% hits; AID 1556;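 active = inhibition above the mean plus 3 SD of all compounds in the same screening run, cut at about 4.5% in these data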;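 note: 0% = IMP-1 with DMSO and 100% = DMSO wells lacking enzyme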
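Assay system: purified IMP-1; Quantity: IMP-1 0.2 nM before substrate addition; Medium: HEPES buffer pH 7.1 with ZnSO4 and Brij 35; Incubation: 15 min enzyme–compound preincubation, then 25 min nitrocefin reaction, 25 °C; Signal: fluorescence quenching readout, ex 480/em 530 nm; Controls: DMSO with and without IMP-1; Repeats: singlicate testing.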
697 NFkB inh – lowers PMA/ionomycin-induced NF-kB signal in 697 B cells; 330,000 compounds, 0.33% hits; AID 435022; inhibition, % at 4 µM; 697 B-cell NF-kB luciferase reporter, 16 h; in the data active = inhibition above about 35%
Mdm2-MdmX conf – confirmation of human Mdm2/MdmX interaction inhibitors; 10,000 compounds, 55% hits; shares compounds with Mdm2-MdmX inh; inhibition, % at 8 µM; AID 489028; Mdm2-MdmX binding, luminescent assay; in the data active = inhibition above about 40%
Full FLuc ctr – counter-screen for Mdm2/MdmX inhibitors: full-length luciferase | SaOS-2 full-length luciferase counterscreen, luminescence | shares compounds with Mdm2-MdmX inh | inhibition, % at 8 µM | 6,200 compounds, 77% hits;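 active = mean inhibition at 8 µM reaching about 37%, which flags the compound as non-specific, limit read from the data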;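 note: p53-null SaOS-2 cells with luciferase driven by a doxycycline-inducible promoter; compound on cells about two nights before reading with doxycycline added after day one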
An asterisk follows results filed as active; ? = inconclusive; nt = not tested or not shown.

SMILES	VIM-2 inh	Mdm2-MdmX inh	aSyn 5UTR inh	Jurkat NFkB inh	IMP-1 inhibitor	697 NFkB inh	Mdm2-MdmX conf	Full FLuc ctr
CCOC(=O)c1sc(=NC(=O)c2ccc(S(=O)(=O)N(C)c3ccccc3)cc2)n(C)c1C	-1.1	62.6*	-7.5	-17.4	-0.9	-23.6	21.1	nt
COc1ccc(/C=C2\NC(=O)C(C=NCc3ccccc3)=C2O)cc1	0.2	10.9	-7.6	-14.7	-1.7	15.4	nt	nt
O=[N+]([O-])c1ccc(NC(=S)NCc2ccc(F)cc2)cc1	0.5	73.7*	1.0	16.2	2.6	1.4	21.5	nt
Cc1sc(NC(=O)CCl)c(C(=O)c2ccccc2)c1C	-4.1	54.3*	7.7	-16.9	0.1	5.8	3.8	nt
COc1ccc(Br)cc1/C=C/C(=O)NCC(=O)O	-2.6	-3.9	2.3	-0.7	-3.0	-8.8	nt	nt
CC(=O)O[C@H]1[C@@H](O)[C@H](O)[C@H](Oc2c(O)c(C)c3c4c2[C@@H](C)CC[C@@H]4[C@@H](C)C[C@H]3C=C(C)C)O[C@H]1C	nt	90.1*	nt	17.5	nt	-12.1	-0.3	nt
C[C@H](CO)N1C[C@H](C)[C@@H](CN(C)CC2CC2)Oc2c(NC(=O)Cc3ccccc3)cccc2C1=O	nt	3.2	nt	2.2	nt	-1.3	nt	nt
CCn1c(=O)c2c(cnn2C)c2ccccc21	5.1	80.9*	-4.3	25.0	-2.0	11.1	11.8	nt
CC1CCN(C(=O)COC(=O)C2CCN(S(=O)(=O)c3c(Cl)cccc3Cl)CC2)CC1	nt	18.9	nt	-3.5	nt	-13.4	nt	nt
COc1ccc(Cc2nnc(NC(=O)c3cc(OC)cc(OC)c3)s2)cc1	-2.0	52.0*	-6.7	-0.2	1.5	-13.8	46.1*	86.1*
COc1cc2nc(N(CCCN(C)C)C(=O)c3ccc(C(=O)c4ccccc4)cc3)sc2cc1OC	nt	40.6	-16.5	-2.8	nt	-2.8	nt	nt
O=C(NC1CCC1)C1CCC(=O)N(Cc2ccccc2F)C1 (configuration not stated)	-1.6	8.7	-7.2	-7.3	-0.1	-1.0	nt	nt
O=C(O)CSc1nnc(Cc2cccc3ccccc23)n1-c1cc(C(F)(F)F)cc(C(F)(F)F)c1	-0.9	12.2	1.7	12.4	-4.0	1.9	nt	nt
Cc1ccc(C)c(NC(=S)N2CCN(c3cccc(C(F)(F)F)c3)CC2)c1	-1.1	15.8	7.8	-2.1	-2.0	16.1	nt	nt
COc1cccc(-c2cc(C(=O)Nc3cnn(Cc4ccccc4C)c3)no2)c1	-0.9	-20.6	-15.5	-1.3	-3.0	1.0	nt	nt
CC(=O)N1CCN(C(=O)c2cccc(S(=O)(=O)Nc3c(C)n(C)n(-c4ccccc4)c3=O)c2)CC1	nt	14.9	nt	-12.1	nt	-31.9	nt	nt
COC(=O)[C@]1(C)N[C@H](CN(C)S(=O)(=O)c2ccc(-c3ccccc3)cc2)[C@@H]2C(=O)N(C)C(=O)[C@@H]21	nt	11.7	nt	0.2	nt	13.1	nt	nt
Cc1ccccc1NC(=S)N/N=C1\CC(C)(C)Oc2ccc(O)cc21	-4.4	51.0*	9.8	6.1	-1.6	1.0	5.8	nt
Nc1c(N=Nc2ccccc2F)c(=O)[nH]n1-c1ccccc1	-5.0	-302.5	-125.3	-39.6	-2.1	-63.2	nt	nt
COc1ccc(/C=C2\N=C(SC)NC2=O)cc1	-2.7	2.6	-22.6	-1.6	-6.5	-11.3	nt	nt
COc1cc(/C=C/c2ccc3cccc(O)c3n2)cc(Br)c1OC	-3.5	93.0*	-81.1	6.6	-0.9	-202.1	10.8	nt
Cc1ccnc2nc(C(=O)OCC(=O)N(Cc3ccccc3)C(C)(C)C)nn12	nt	9.3	nt	-81.1	nt	13.1	nt	nt
Cc1ccnc(NC(=O)CCCc2c[nH]c3ccccc23)c1	-0.2	67.8*	-3.7	-15.6	-1.0	6.9	35.8	nt
O=C(CSc1nnc(-c2cccnc2)n1-c1ccccc1)Nc1ccccc1	-2.2	50.2*	5.7	-28.9	-5.8	-23.8	17.0	nt
CCOC(=O)c1sc2nc(SC)nc(-c3ccc(Cl)cc3)c2c1N	-3.7	59.6*	26.4	-7.6	-3.6	-9.9	13.1	nt
SMILES	VIM-2 inh	Mdm2-MdmX inh	aSyn 5UTR inh	Jurkat NFkB inh	IMP-1 inhibitor	697 NFkB inh	Mdm2-MdmX conf	Full FLuc ctr
O=C(/C=C\c1ccco1)Nc1nc(-c2ccc3ccccc3c2)cs1	-1.9	34.4	-7.3	-12.1	-1.8	-14.2	nt	nt
O=C1CCC([N+](=O)[O-])C(c2ccccc2F)N1 (configuration not stated)	0.2	-19.4	-5.4	2.7	-1.5	2.3	nt	nt
CC(C)(C)c1cc(Cl)c(O)c(NC(=S)NC(=O)c2cccnc2)c1	-3.9	57.3*	79.6*	4.2	-2.5	16.1	52.6*	35.2
COc1ccc(OC)c(-c2csc(NC(=O)Cn3[nH]c(=O)c4ccccc4c3=O)n2)c1	-2.0	66.6*	20.8	-10.1	-1.2	-16.2	83.4*	49.6*
CCOC(=O)c1cccc(Nc2nc(-c3cccnc3)nc3ccccc23)c1	-1.4	70.0*	-25.5	-6.5	-2.4	29.0	36.4	nt
N=c1c2c(-c3ccccc3)c(-c3ccccc3)n(Cc3ccco3)c2ncn1CCCn1ccnc1	1.1	nt	-15.8	nt	-2.0	nt	nt	nt
C/C(=C\c1ccccc1)C(=O)NCc1ccco1	-3.4	-22.2	-33.5	-29.4	0.5	-28.0	nt	nt
Cc1ccc(C(=O)N2CCCCC2)cc1NC1=C(Cl)C(=O)N(Cc2ccccc2)C1=O	nt	56.4*	nt	6.3	nt	7.0	49.9*	64.0*
Cc1cc(C(=O)N/N=C/c2cc(Br)ccc2OC(=O)c2ccccc2Cl)n[nH]1	-3.8	57.5*	?	10.9	-4.4	2.0	46.0*	53.0*
Cc1nc(NC(=O)COC(=O)C2CC3CCCC(C2)C3=O)c(Cl)cc1Cl (configuration not stated)	nt	-1.2	nt	9.6	nt	8.7	nt	nt
CC(=O)OC[C@]12CC[C@H]3[C@@](C)(CC[C@H]4C(C)(C)CCC[C@]34C)[C@@H]1C[C@@H](C1=CC(=O)O[C@@H]1OC(C)=O)O2	nt	100.5*	nt	9.6	nt	-62.8	98.7*	2.2
CCC(C)Nc1nc(N)c([N+](=O)[O-])c(Nc2cc(OC)ccc2OC)n1 (configuration not stated)	1.2	68.6*	97.1*	-0.7	-3.7	-16.0	19.0	nt
Cc1ccc(Cn2c(=N)n(CC(=O)c3ccc([N+](=O)[O-])cc3)c3ccccc32)cc1	-1.4	98.3*	15.7	30.0	-1.5	-0.3	17.5	nt
Cc1ccc(S(=O)(=O)Nc2nc3ccccc3nc2Nc2cccc(S(=O)(=O)N3CCCC3)c2)cc1	-1.9	53.5*	-6.4	-10.8	-1.1	-42.3	50.6*	93.0*
COc1ccc(NC(=S)Nc2ccc(Oc3ccccc3)cc2)cc1	-3.8	29.5	36.4	8.2	2.1	-2.1	nt	nt
Cc1ccc(-n2nc3cc(C)c(N)cc3n2)cc1	-0.1	-188.4	54.3	-138.0	-1.8	-180.2	nt	nt

Screening data as filed in PubChem BioAssay.
